The nature of data set [1]: Protein binding in human plasma assessed as unbound fraction at 3 uM measured after 7 hrs by LC-MS/MS analysis. In kind it is ADME, cell-free.
Data set [2] can be described thus: Clearance in Wistar rat at 0.3 to 0.5 mg/kg, iv administered as bolus dose by LC-MS/MS analysis. Format: ADME, organism-based. Conditions: in vivo.
Data set [3] has as its target T1, Cyclin-G-associated kinase (Homo sapiens, UniProt O14976).
T1 sequence (O14976 whole entry): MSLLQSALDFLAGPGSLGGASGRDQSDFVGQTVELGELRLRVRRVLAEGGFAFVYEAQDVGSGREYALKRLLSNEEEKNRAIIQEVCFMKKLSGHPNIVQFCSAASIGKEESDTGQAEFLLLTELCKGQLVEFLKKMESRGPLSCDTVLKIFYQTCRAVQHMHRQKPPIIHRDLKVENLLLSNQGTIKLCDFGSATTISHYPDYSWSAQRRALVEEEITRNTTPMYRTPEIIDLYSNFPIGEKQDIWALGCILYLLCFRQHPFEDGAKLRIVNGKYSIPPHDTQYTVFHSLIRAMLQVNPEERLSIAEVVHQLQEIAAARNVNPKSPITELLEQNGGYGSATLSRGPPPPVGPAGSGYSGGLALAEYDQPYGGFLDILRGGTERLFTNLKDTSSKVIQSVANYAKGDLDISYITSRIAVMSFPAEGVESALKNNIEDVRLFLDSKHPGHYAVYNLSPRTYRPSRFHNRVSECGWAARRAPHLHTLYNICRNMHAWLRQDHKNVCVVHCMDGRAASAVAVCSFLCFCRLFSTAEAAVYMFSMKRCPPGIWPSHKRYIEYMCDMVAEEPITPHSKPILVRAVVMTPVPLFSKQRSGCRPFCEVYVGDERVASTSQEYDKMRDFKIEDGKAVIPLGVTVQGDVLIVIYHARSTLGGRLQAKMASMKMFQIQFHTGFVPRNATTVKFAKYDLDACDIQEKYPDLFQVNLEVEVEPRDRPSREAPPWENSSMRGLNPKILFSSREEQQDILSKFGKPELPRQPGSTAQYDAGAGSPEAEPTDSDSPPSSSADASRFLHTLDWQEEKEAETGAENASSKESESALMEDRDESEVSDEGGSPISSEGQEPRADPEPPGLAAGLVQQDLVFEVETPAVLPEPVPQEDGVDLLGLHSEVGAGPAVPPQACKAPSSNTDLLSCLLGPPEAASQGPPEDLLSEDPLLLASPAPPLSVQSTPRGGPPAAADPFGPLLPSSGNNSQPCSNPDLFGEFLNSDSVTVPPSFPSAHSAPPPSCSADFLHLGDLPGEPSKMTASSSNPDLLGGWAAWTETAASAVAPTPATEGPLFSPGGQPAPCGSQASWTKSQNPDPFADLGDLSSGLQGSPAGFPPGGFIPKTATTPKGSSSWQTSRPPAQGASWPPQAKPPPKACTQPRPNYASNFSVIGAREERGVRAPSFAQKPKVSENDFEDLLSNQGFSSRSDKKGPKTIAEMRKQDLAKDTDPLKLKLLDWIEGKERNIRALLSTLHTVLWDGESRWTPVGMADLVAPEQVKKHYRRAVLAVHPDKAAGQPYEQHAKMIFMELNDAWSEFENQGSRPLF
Put plainly: Binding affinity to wild-type human partial length GAK (G13 to Y338 residues) expressed in bacterial expression system by Kinomescan method.

Data set [4] in a line: Clearance in Beagle dog at 0.3 to 0.5 mg/kg, iv administered as bolus dose by LC-MS/MS analysis. In kind it is ADME, organism-based, Canis lupus familiaris. Conditions: in vivo.
The next data set has as its system SUM149PT. Put plainly: Antitumor activity against human SUM149 cells xenografted in nude mouse assessed as tumor growth at 20 mg/kg, po bid dosed every 3 days followed by 4 days interval in presence of olaparib relative to control. Format: functional. In a few lines: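 SUM149 human TNBC xenograft in nude mice, n = 10/group. Oral 20 mg/kg b.i.d., 3 days on/4 days off, combined with olaparib 50 mg/kg q.d. i.p. T/C ratio versus vehicle and the monotherapies; body weight loss was monitored.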
(A xenograft is tissue or cells of one species grown in another, often human tumour cells in immunodeficient mice.)

One may read the fraction unbound as the share of the substance not bound to proteins or other matrix. As a reminder, the clearance is the rate of elimination divided by the concentration. Lower therefore signals inefficient removal. For orientation: Kd means the concentration at which binding is half-saturated. Higher therefore signals lower affinity.

For the compound `C[C@@H]1COCCN1c1cc(-c2ccnn2C)c2ccnc(-c3ccn[nH]3)c2n1` [ELIMUSERTIB], in data set [1], the fraction unbound at 7 h, 3 µM was 0.03. Also, the clearance was 20 mL/min/kg in data set [2] and 13.2 mL/min/kg in data set [4]. Also, binding in data set [3] was put at a Kd of 580 nM. Besides, the T/C with SUM149PT is on record as -0.06.

Source of the values: ChEMBL document CHEMBL4610117 (J Med Chem, 2020).
